# Source: PubChem (Broad Institute)
# This is a sample that favours compounds with a hit; in the whole collection about 2% have one here.
# S100A4 MyoIIA: inhibitors of human S100A4 binding to myosin IIA peptide; S100A4/TAMRA-MyoIIA peptide fluorescence polarization; inhibition, % at 10.7 µM; P26447; 360,000 tested, 0.14% active;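 active = mean inhibition of at least 70% across replicates, with every replicate also reaching that level; inconclusive = mean inhibition reaches 70% but some replicates fall short; inactive = mean inhibition below 70%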
# Target sequence (P26447 whole entry, looked up): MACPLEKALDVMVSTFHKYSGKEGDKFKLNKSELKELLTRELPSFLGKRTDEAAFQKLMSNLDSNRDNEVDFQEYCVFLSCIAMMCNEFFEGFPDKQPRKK
#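 Material: S100A4 monomer protein | Medium: HEPES pH 7.2 with CaCl2, KCl, NaCl, DTT, Triton | Reagent: Labelled myosin peptide probe, 5 nM | Doses: One dose per compound | Times: 5 min incubation before reading | Benchmarks: Neutral control DMSO, positive control TFP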
# DENV2 CPE: inhibitors of DENV2 cytopathic effect | CPE inhibition, % at 9.99 µM | DENV2-infected cells, cytopathic effect rescue, plate reader | AID 651640 | 350,000 tested, 1.7% active; in the data active = CPE inhibition above about 20%, passing the limit was not always enough; inconclusive = no clear call, values can overlap the other calls; tested in BHK-21 cells;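 note: 0% = median of neutral control wells and 100% = median of positive control wells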
# E-sel inducer: induces E-selectin expression in human endothelial cells | P16581 | HUVEC E-selectin immunofluorescence imaging; normalized: neutral wells 0, TNF-alpha wells 100 | activation, % at 7.58 µM | 260,000 tested, 0.37% active | AID 686992;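 active = mean E-selectin-positive cell signal at least 10% of the positive control, reached in at least 60% of replicates, without over 20% cell loss; inconclusive = no rule given, readout overlaps actives, possibly toxicity-flagged; inactive = the rest, including those meeting only one limit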
#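 Material: HUVEC primary endothelial cells; Amount: 3,000 cells per well; Dosing: single concentration; Medium: EGM-2 growth medium on 0.1% gelatin-coated wells; Read-out basis: percent E-selectin-positive cells; Signal: immunofluorescence imaging; Control set: TNF-alpha, DMSO.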
# Xi reactivation: X-chromosome reactivation activator | XiGFP mouse fibroblasts, % GFP-positive cells imaging, 3 d; cells co-treated with 5-aza-dC sensitizer; scaled so ellipticine positive control = 100% | activation, % at 7.58 µM | 360,000 tested, 0.055% active;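 active = mean normalized replicate activation at least 10% and every replicate at or above 10%; inconclusive = only one of the two criteria met; inactive = mean below 10% and not all replicates reach 10%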;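 note: 0% = median of on-plate neutral control wells and 100% = ellipticine 6 µM median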
#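 System: SV40-immortalized XiGFP fibroblast cells, line 68-5-11 / Incubation: 3-day compound exposure, then 15 min fixation at room temperature / Compound: single concentration per compound, delivered by pin transfer / Buffer or medium: DMEM plus 5-aza-dC sensitizer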
# Numbers without * were called inactive; ? = inconclusive; · = no result shown; ! = not confirmed by another sample.
SMILES,S100A4 MyoIIA,DENV2 CPE,E-sel inducer,Xi reactivation
CN1CCN(C(=O)C[C@@H]2CC[C@@H]3[C@H](COC[C@@H](O)CN3Cc3cccc(Cl)c3)O2)CC1,3,31*!,0,0
O=C(NCCS(=O)(=O)NCc1ccc(F)cc1)c1ccc2c(c1)OCO2,1,75*,·,0
C[C@@H]1CN([C@@H](C)CO)C(=O)c2cc(NC(=O)Nc3ccccc3)ccc2O[C@@H](C)CCCCO[C@@H]1CN(C)C(=O)CCC(F)(F)F,0,0,0,0
Cc1noc(C)c1NC(=O)N(C)C[C@H]1Oc2ccc(NC(=O)NC3CCCCC3)cc2CC(=O)N([C@@H](C)CO)C[C@@H]1C,1,-3,1,3
CO[C@H](CN(C)C(=O)c1cnccn1)[C@H](C)CN([C@@H](C)CO)S(=O)(=O)c1ccc(F)cc1,0,-2,0,0
C[C@@H]1CCCCO[C@H](CN(C)C(=O)Nc2cccc3ccccc23)[C@H](C)CN([C@@H](C)CO)C(=O)c2cc(NS(=O)(=O)c3cn(C)cn3)ccc2O1,·,-11,0,0
Nc1nnc(-c2ccc(Cl)cc2)o1,-20,·,0,0
CC(C)SCc1cc(N2CCCC2)nc(-c2ccccc2)n1,-1,26*,-1,0
CCC(C)Nc1nc(N)c([N+](=O)[O-])c(NCCO)n1 (stereo not drawn),3,94*,·,0
CC1CCN(C(=O)COC(=O)c2cc3ccccc3oc2=O)CC1,-3,54*,0,0
O=[N+]([O-])c1cccc(-c2nnc(SCc3cccnc3)o2)c1,4,-4,·,0
CCOC(=O)C1CCCN(C(=O)c2cc(S(=O)(=O)N(C)C)ccc2N2CCCC2)C1 (stereo not drawn),-4,-1,428*,0
COc1ccc(S(=O)(=O)NCC(=O)NCc2cc(=O)n(C)c(=O)n2C)cc1,2,57*,·,0
Cc1ccccc1S(=O)(=O)N1C[C@@H](O)COC[C@@H]2O[C@H](CC(=O)N3CCCCC3)CC[C@H]21,2,110*,0,0
CC(=O)c1ccccc1C(=O)N1CCCC(CNC(=O)c2ccc(F)cc2)C1 (stereo not drawn),-6,-13,0,0
Cc1noc(C)c1NC(=O)N(C)C[C@H]1Oc2ccc(NS(=O)(=O)c3cccs3)cc2C(=O)N([C@H](C)CO)C[C@@H]1C,-3,-14,255*!,0
CC(C)NC(=O)Nc1ccc2c(c1)CC(=O)N([C@H](C)CO)C[C@@H](C)[C@H](CN(C)Cc1ccc(C(=O)O)cc1)O2,-19,?,-2,0
Cc1oc2c(C)c3oc(=O)c(CCC(=O)NCCN4CCOCC4)c(C)c3cc2c1C,-3,29*,·,·
Cc1ccccc1NC(=O)CN1C(=O)S/C(=C\c2ccc(-c3cc(C(=O)O)ccc3C)o2)C1=O,11,12,·,40*
COc1cc2nc(N3CCN(C(=O)C4COc5ccccc5O4)CC3)nc(N)c2cc1OC (stereo not drawn),-1,-1,61*,0
CC(C)NC(=O)N(C)C[C@H]1Oc2cc(-c3ccccc3F)ccc2S(=O)(=O)N([C@H](C)CO)C[C@@H]1C,1,10,0,0
COc1ccc(C#Cc2ccc([C@H]3[C@@H](CO)N4CCCCN(C(=O)Nc5ccc(F)cc5)C[C@H]34)cc2)cc1,7,31*,0,1
C[C@@H]1CN([C@@H](C)CO)C(=O)c2cc(NC(=O)CCC(F)(F)F)ccc2O[C@@H]1CN(C)C(=O)Nc1ccccc1,-1,26*,0,0
COc1ccc(NC(=O)NNS(=O)(=O)c2cc(C)ccc2C)cc1OC,3,2,0,0
CC(=O)N(C)C[C@@H]1Oc2ncc(C#CC3(O)CCCC3)cc2C(=O)N([C@H](C)CO)C[C@H]1C,0,-4,0,0
SMILES,S100A4 MyoIIA,DENV2 CPE,E-sel inducer,Xi reactivation
C[C@@H]1CN([C@@H](C)CO)C(=O)c2cccc(NC(=O)Nc3ccccc3)c2O[C@@H]1CN(C)S(=O)(=O)c1cn(C)cn1,-17,11,0,0
C[C@H]1CCCCO[C@H](CN(C)Cc2ccccc2)[C@@H](C)CN([C@@H](C)CO)C(=O)c2cc(NC(=O)Nc3ccc(C(F)(F)F)cc3)ccc2O1,-5,39*,0,0
CC(Sc1ccccc1)C(=O)NCC(c1ccco1)N1CCCCC1 (stereo not drawn),-9,107*,·,1
COc1ccc(NC(=O)Nc2ccc3c(c2)C(=O)N([C@@H](C)CO)C[C@@H](C)[C@H](CN(C)C(=O)Nc2ccccc2)OCCCC[C@H](C)O3)cc1,1,-3,·,0
C[C@H](CO)N1C[C@H](C)[C@H](CN(C)Cc2ccncc2)Oc2ccc(NC(=O)Cn3cnnn3)cc2CC1=O,-3,23*,0,0
C=CCNC1=C(Cl)C(=O)c2ccccc2C1=O,·,·,0,0
COc1ccc(-c2sc3ccc(OC)cc3c2C#Cc2cncn2C)cc1,-5,-7,1,0
Cc1ccc(S(=O)(=O)Nc2ccc3c(c2)CC(=O)N([C@@H](C)CO)C[C@@H](C)[C@@H](CN(C)C(=O)Nc2ccc4c(c2)OCO4)O3)cc1,13,-6,0,0
C[C@H]1CN([C@@H](C)CO)S(=O)(=O)c2ccc(C3=CCCCC3)cc2O[C@H]1CN(C)Cc1ccccc1,100*,8,0,0
CCCC#Cc1ccc2c(c1)O[C@H](CN(C)C(=O)COC)[C@@H](C)CN([C@H](C)CO)S2(=O)=O,-7,23*,0,-1
C[C@H](CO)N1C[C@H](C)[C@H](CN(C)CC2CC2)OCc2ccccc2-c2c(n(C)c3ccccc23)C1=O,90*,1,0,0
C[C@H]1CN([C@@H](C)CO)C(=O)c2ccccc2-c2ccccc2CO[C@H]1CN(C)Cc1ccc(C(F)(F)F)cc1,1,50*,-1,0
COc1ccccc1CN1CC(C(=O)NCc2nc3ccccc3n2C)CCC1=O (stereo not drawn),-1,6,0,0
COc1cc(OC)c(-c2c3cc(O)c(=O)cc-3oc3cc(O)c(O)cc23)cc1OC,-18,7,·,0
COc1ccc(NC(=O)N(C)C[C@H]2Oc3ccc(NC(=O)CCN4CCOCC4)cc3C(=O)N([C@H](C)CO)C[C@@H]2C)cc1,2,52*!,0,0
COc1ccc(S(=O)(=O)Nc2ccc3c(c2)C(=O)N([C@@H](C)CO)C[C@H](C)[C@@H](CN(C)C(=O)Nc2ccccc2)OCCCC[C@H](C)O3)cc1,·,1,0,0
O=C(NCC[C@H]1CC[C@@H](NS(=O)(=O)c2ccccc2F)[C@H](CO)O1)c1ccc(F)cc1,126*,-1,0,0
C[C@@H]1CCCCO[C@@H](CN(C)C(=O)Nc2cccc3ccccc23)[C@H](C)CN([C@H](C)CO)C(=O)c2cc(NS(=O)(=O)c3ccccc3)ccc2O1,-24,10,·,0
